STAT1 activator = increases IFN-gamma driven STAT1 reporter signal. NIH 3T3 STAT1-luciferase reporter, luminescence; 100% = IFN-gamma alone, no compound. activation (% of control), % at 5.5 µM. actives 2.6% (n = 200,000). AID 932;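 active = activation above the screen-wide mean activation plus 3 SD, cut at about 130% in these data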;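 note: raw ratio to IFN-gamma control signal so 100% means no change and 0% no light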
NF-kB neuron act = NF-kB expression increase, human neuronal cells. fold change at 12.5 µM. actives 1.6% (n = 190,000). AID 1239. NF-kB reporter expression; stronger effect = higher value; in the data active = fold change above about 3.3
FLuc stim CS = firefly luciferase counter-screen for stimulation assays; ATPlite luciferase biochemical, luminescence, 10 min; 0 = ATP-free wells, 1 = DMSO control; activation factor at 10 µM; 200,000 tested, under 10 active; AID 1027;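 active = luciferase activation factor, scaled between plate controls, of at least 2 with compound at 10 µM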
Target sequence (P08659 whole entry, looked up): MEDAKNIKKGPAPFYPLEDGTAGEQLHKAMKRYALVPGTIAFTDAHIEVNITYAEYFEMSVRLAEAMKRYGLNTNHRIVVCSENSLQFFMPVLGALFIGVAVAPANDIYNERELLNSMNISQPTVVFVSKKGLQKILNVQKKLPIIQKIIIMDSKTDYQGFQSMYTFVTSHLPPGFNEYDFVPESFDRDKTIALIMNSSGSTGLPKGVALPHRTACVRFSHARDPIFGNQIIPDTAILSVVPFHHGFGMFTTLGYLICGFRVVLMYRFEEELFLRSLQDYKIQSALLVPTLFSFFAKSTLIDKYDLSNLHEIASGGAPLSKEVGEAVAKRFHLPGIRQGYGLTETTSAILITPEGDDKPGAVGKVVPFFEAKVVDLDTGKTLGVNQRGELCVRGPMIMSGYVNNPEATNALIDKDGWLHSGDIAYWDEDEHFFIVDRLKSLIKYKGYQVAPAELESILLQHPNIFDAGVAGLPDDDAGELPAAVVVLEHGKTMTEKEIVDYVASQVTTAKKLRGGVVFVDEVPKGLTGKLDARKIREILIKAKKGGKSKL
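System: cell-free luciferase reagent; medium: PBS as buffer for the ATP substrate; doses: test compounds dosed from 2 mM stocks in 100% DMSO; incubation: 10 min, room temperature; measured by: luminescence from luciferase reaction; read-out: luciferase activation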
Pf gamet viab = P. falciparum stage V gametocyte viability inhibition; P. falciparum stage V gametocytes, ATP luminescence, 24 h; inhibition, % at 10.9 µM; actives 0.065% (n = 150,000); AID 743093;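 active = inhibition above the mean plus 3 SD of compounds within the control limits, set per campaign, cut at about 38% in these data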;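 note: 0% = DMSO wells and 100% = medium only without gametocytes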
FLuc inh counter = inhibits firefly luciferase, flagging false hits in luciferase inhibition screens; P08659; ATPLite firefly luciferase biochemical luminescence, 10 min; inhibition, % at 10 µM; actives 1.5% (n = 200,000); AID 1006;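 active = inhibition above about 50% when tested at 10 µM, limit read from the data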
APP 5'UTR act = activates APP 5'UTR luciferase reporter; activation, % at 2 µM; actives 1% (n = 190,000); SH-SY5Y APP 5'UTR luciferase reporter, luminescence; zero percent = DMSO vehicle wells;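 active = activation above a set limit, based on mean plus 3 SD of controls, cut at about 140% in these data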
STAT1 activ conf = STAT1 activation, confirmation assay. activation (% of control), % at 5.7 µM. actives 97% (n = 1,200). NIH 3T3 STAT1-luciferase reporter, IFN-gamma potentiation, luminescence; 100% = IFN-gamma EC80 alone, no compound. shares compounds with STAT1 activator;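 active = activation above a set limit carried over from the earlier primary STAT1 screen, cut at about 140% in these data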;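 note: simple ratio to median IFN-gamma plus DMSO wells so 0% means no light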
NFkB act = NF-kappaB activation in STAT1 activator counter-screen. shares compounds with STAT1 activator. HEK293T NF-kB luciferase reporter, TNF-alpha stimulated, luminescence; 100% = TNF-alpha with vehicle only. activation (% of control), % at 5.7 µM. actives 43% (n = 1,200). AID 1306;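 active = activation above the mean of solvent-only control wells plus 3 SD, set per campaign, cut at about 130% in these data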;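 note: TNF-alpha given at a submaximal dose yielding about 80% of full reporter signal; values are well signal over median control so 100% means no change and 0% no light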
STAT3 act STAT1c = human STAT3 activation in STAT1 activator counter-screen; shares compounds with STAT1 activator; U3A cells STAT3-luciferase reporter, IL-6, luminescence; cells lack STAT1; 100 = IL-6 alone, no compound effect; activation (% of control), % at 5.7 µM; actives 46% (n = 1,200);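 active = activation above the solvent-only control well mean plus 3 SD, set per plate batch, cut at about 110% in these data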;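 note: 0% = no luminescence and 100% = median IL-6 plus DMSO wells; higher means more STAT3 reporter activation so hits are non-selective activators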
* hit, by the source's call; · = no result shown. The list is not random: actives were taken first. Their share in the collection is about 3.5%.

SMILES | STAT1 activator | NF-kB neuron act | FLuc stim CS | Pf gamet viab | FLuc inh counter | APP 5'UTR act | STAT1 activ conf | NFkB act | STAT3 act STAT1c
O=C(Nc1nc2ccccc2s1)c1ccc(OCC2CCCO2)cc1 (configuration not stated) | 177* | 1.6 | 0.3 | 6 | 74* | 122 | 248* | 103 | 97
Cc1c(-c2ccccc2)[nH]n2c(=O)c3c(nc12)CCCC3 | 155* | 2.1 | 0.9 | 2 | 11 | 51 | 174* | 130 | 117*
COc1ccc(-c2nnnn2C)cc1S(=O)(=O)NCc1ccccc1 | 94 | 1.1 | 1.2 | -5 | -21 | -4 | · | · | ·
Cc1nc2nc(-c3cccs3)cn2nc1C | 152* | 1.9 | 0.7 | · | 25 | 69 | 165* | 134* | 104
Cc1ccc(/C=N/NC(=O)C(=O)N/N=C/c2ccc(C)o2)o1 | 92 | 1.1 | 1 | 29 | -5 | -7 | · | · | ·
CC(C)Oc1ccc2c(=O)c(-c3ccccc3)coc2c1 | 156* | 9.5* | 0.4 | · | 61* | 163* | 219* | 122 | 90
Cc1cccc(-c2noc(CCc3ccccc3)n2)c1 | 112 | 2.3 | 1 | · | 4 | 45 | · | · | ·
O=C(Nc1ccc2c(c1)OCCO2)c1cccs1 | 153* | 5.2* | 0.3 | 12 | 70* | 142* | 173* | 125 | 108
O=C(Nn1cnc2ccccc2c1=O)c1ccccc1[N+](=O)[O-] | 93 | 1.3 | 1 | · | -3 | -7 | · | · | ·
Cc1ccc(-c2nc3sc4c(c3c(=O)n2N)CCCC4)cc1 | 178* | 5.1* | 0.9 | 8 | 12 | 143* | 224* | 143* | 105
CC(C)c1ccc(N=C2NN=C(c3cccs3)CS2)cc1 | 153* | 1.1 | 0.5 | 21 | 50* | 169* | 195* | 126 | 111*
COCCCn1cnc2c(c1=O)c1nc3ccccc3nc1n2-c1ccccc1 | 102 | 0.63 | 1 | · | -4 | 3 | · | · | ·
Cc1nn(-c2ccccc2)c(Cl)c1C(=O)Nc1c(C)n(C)n(-c2ccccc2)c1=O | 102 | 0.92 | 1 | · | -2 | 3 | · | · | ·
COc1ccc(NC(=O)n2nc(OC(=O)c3cccs3)cc2N)cc1 | 102 | 1.3 | 1 | 2 | 0 | 6 | · | · | ·
Cc1cc(/C=C(\C#N)C(=O)NCc2cccs2)c(C)n1-c1ccccc1F | 151* | 1.2 | 0.5 | · | 49 | 115 | 169* | 130 | 121*
O=C(NC1CCC(Oc2ccc(C(=O)O)cc2)CC1)NC12CC3CC(CC(C3)C1)C2 (configuration not stated) | · | · | · | -2 | · | · | · | · | ·
Cc1ccc(C2/C(=C(/O)c3cnn(-c4ccccc4)c3C)C(=O)C(=O)N2CCN2CCOCC2)o1 (configuration not stated) | 117 | 1.6 | 0.8 | -3 | 20 | 64 | · | · | ·
COCCn1c(C)cc(C(=O)CSc2nc3ccccc3c(=O)n2Cc2ccco2)c1C | 152* | 0.85 | 1 | 2 | 2 | 181* | 236* | 149* | 127*
O=C(O)/C=C/c1ccc2ccccc2n1 | 94 | 1.2 | 1 | · | -4 | 2 | · | · | ·
COc1ccc(N/C=C/C(=O)c2ccc3c(c2)OCO3)cc1OC | 161* | 1.8 | 0.4 | · | 60* | 13 | 178* | 136* | 105
COc1ccc(-n2ncc3c(NCC(C)C)ncnc32)cc1 | 166* | 7* | 0.3 | · | 71* | 195* | 260* | 118 | 98
N#CC(=C1CCCC1)c1nc(-c2ccccc2)cs1 | 166* | 8.1* | 0.5 | · | 54* | 99 | 215* | 154* | 122*
O=c1nc2ccccc2c2n1CC(CN1CCN(C(c3ccccc3)c3ccccc3)CC1)N2 (configuration not stated) | 106 | 1 | 1.1 | 26 | -8 | 9 | · | · | ·
CC(C)(C)c1ccc(/C=C/C(=O)N2CCCCC2)cc1 | 169* | 4.4* | 0.7 | 10 | 28 | 110 | 166* | 149* | 128*
Nc1nc(-c2ccccc2)nc2sc3c(c12)CCCC3 | 191* | 11* | 0.1 | -3 | 85* | 180* | 249* | 136* | 139*
SMILES | STAT1 activator | NF-kB neuron act | FLuc stim CS | Pf gamet viab | FLuc inh counter | APP 5'UTR act | STAT1 activ conf | NFkB act | STAT3 act STAT1c
CCc1nccn1S(=O)(=O)c1cc(OC)ccc1OC | · | · | · | -1 | · | · | · | · | ·
Cc1cccc(Nc2nc(-c3ccc4c(c3)OCCO4)cs2)c1 | 158* | 1.4 | 0.8 | · | 19 | 161* | 217* | 144* | 108
COc1cc([N+](=O)[O-])ccc1NC(=O)CN1CCOCC1 | 95 | 1 | 1 | 28 | -3 | 16 | · | · | ·
O=c1cc(-c2ccc(O)cc2)oc2ccccc12 | 154* | 2.6 | 0.9 | · | 11 | 39 | 154* | 118 | 125*
Cc1nc2ccc(Cl)cc2nc(C)/c1=N\O | 152* | 2.3 | 1.1 | · | -6 | 158* | 144* | 126 | 120*
COC(=O)c1sc(NC(=O)c2cc3c(s2)CCCC3)nc1C | 155* | 5.7* | 0.7 | -9 | 29 | 89 | 202* | 127 | 111*
Cc1cc2nc(-c3ccc(NC(=O)C(C)C)cc3)oc2cc1C | 180* | 3.4* | 0.9 | · | 12 | 140* | 237* | 146* | 118*
COCCNC(C(=O)Nc1cc(Cl)cc(Cl)c1)c1ccccc1 (configuration not stated) | 91 | 0.87 | 1 | · | -1 | 3 | · | · | ·
COc1ccc(-n2nnnc2SCC(=O)NCCc2ccccc2)cc1OC | 97 | 0.97 | 1.1 | 10 | -5 | 6 | · | · | ·
C=CCN1C(=O)C(CC(=O)Nc2ccc(OC)cc2)N(Cc2ccco2)C1=S (configuration not stated) | 95 | 0.93 | 1 | -10 | -3 | 1 | · | · | ·
Nc1ccc2nn(-c3ccccc3)nc2c1 | 155* | 3 | 0.4 | · | 60* | 93 | 203* | 132 | 110
O=C(N/N=C/c1ccc(Cl)cc1Cl)c1cccc(F)c1 | 160* | 1.6 | 0.7 | · | 26 | 127 | 212* | 142* | 107
CCN(CC)CCOC(=O)c1ccc(NC(=O)c2cn(-c3ccccc3)nc2-c2cccs2)cc1 | 155* | 1.4 | 0.8 | · | 17 | 27 | 125 | 120 | 95
CCCCN(C)C(=O)c1nc2ccccn2c1CN1CCN(C(=O)c2cccs2)CC1 | 96 | 0.91 | 1 | 11 | 0 | 10 | · | · | ·

Bioassay records as filed in PubChem.
